Data taken from the M2OR odorant receptor database.
Numbering of substitutions follows the chain as printed.

Experiments:
Settings in all cases: stereoisomer not certain
OR56B4 (Homo sapiens) = target: T1, OR56B4 (Homo sapiens) (UniProt Q8NH76)
T1 sequence (whole entry): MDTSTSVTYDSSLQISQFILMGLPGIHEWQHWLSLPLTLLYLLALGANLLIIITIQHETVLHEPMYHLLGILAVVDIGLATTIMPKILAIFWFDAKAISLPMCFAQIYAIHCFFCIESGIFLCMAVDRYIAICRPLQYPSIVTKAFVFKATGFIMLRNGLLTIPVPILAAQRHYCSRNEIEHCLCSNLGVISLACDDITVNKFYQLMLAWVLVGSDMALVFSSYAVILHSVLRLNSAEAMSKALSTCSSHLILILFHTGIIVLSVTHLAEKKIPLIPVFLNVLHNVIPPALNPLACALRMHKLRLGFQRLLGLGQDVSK
Summary of the method: (§1)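 Assay methods differ from source to source, frequently being transient luciferase assays in mammalian cell lines. For each receptor–molecule pair, the label responsive (active) applies when the original authors judged the measured signal statistically different from baseline, and non-responsive (inactive) applies otherwise.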

OR5A1 (Homo sapiens) = target: T2, OR5A1 (Homo sapiens) (UniProt Q8NGJ0)
T2 sequence (whole entry): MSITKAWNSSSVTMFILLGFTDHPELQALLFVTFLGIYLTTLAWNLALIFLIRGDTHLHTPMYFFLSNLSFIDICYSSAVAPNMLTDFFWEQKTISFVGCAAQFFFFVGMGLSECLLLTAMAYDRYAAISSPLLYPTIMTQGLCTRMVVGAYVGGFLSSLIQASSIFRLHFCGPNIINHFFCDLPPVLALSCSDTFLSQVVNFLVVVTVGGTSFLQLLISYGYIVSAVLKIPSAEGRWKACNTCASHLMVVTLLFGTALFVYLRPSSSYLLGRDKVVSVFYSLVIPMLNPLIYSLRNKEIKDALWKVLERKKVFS
Summary of the method: as §1

OR5A1 D183N = system: T3, OR5A1 D183N
T3 sequence (whole entry): T2 sequence (whole entry) with D183N
Summary of the method: as §1

OR5A2 (Homo sapiens) = target: T4, OR5A2 (Homo sapiens) (UniProt Q8NGI9)
T4 sequence (whole entry): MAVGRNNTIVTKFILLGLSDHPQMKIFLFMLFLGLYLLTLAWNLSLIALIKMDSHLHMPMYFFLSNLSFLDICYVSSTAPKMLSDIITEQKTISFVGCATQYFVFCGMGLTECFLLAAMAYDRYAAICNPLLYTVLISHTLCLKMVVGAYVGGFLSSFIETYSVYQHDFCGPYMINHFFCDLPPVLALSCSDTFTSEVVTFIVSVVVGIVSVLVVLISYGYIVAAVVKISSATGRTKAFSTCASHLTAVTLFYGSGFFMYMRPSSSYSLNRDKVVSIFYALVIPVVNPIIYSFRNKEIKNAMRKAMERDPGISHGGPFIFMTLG
Summary of the method: as §1

OR5AC2 (Homo sapiens) = target: T5, OR5AC2 (Homo sapiens) (UniProt Q9NZP5)
T5 sequence (whole entry): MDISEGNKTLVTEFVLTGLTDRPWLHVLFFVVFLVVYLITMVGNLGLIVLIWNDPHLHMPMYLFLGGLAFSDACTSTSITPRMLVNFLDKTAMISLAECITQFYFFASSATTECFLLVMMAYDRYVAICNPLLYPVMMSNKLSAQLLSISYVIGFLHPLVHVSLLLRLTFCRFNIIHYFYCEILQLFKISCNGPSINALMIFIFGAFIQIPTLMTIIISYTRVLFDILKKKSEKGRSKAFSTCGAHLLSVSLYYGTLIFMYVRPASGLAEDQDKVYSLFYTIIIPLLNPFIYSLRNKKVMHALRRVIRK
Summary of the method: as §1

OR5AK2 (Homo sapiens) = target: T6, OR5AK2 (Homo sapiens) (UniProt Q8NH90)
T6 sequence (whole entry): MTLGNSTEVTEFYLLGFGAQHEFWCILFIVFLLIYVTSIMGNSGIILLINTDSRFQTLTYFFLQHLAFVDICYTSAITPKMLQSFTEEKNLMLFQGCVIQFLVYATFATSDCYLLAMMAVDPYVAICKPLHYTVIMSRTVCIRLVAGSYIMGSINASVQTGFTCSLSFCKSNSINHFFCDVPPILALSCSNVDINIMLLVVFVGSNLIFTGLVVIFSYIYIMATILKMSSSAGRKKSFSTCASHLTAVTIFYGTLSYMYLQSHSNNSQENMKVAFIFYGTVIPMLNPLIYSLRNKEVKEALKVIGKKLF
Summary of the method: as §1

OR5AN1 (Homo sapiens) = target: T7, OR5AN1 (Homo sapiens) (UniProt Q8NGI8)
T7 sequence (whole entry): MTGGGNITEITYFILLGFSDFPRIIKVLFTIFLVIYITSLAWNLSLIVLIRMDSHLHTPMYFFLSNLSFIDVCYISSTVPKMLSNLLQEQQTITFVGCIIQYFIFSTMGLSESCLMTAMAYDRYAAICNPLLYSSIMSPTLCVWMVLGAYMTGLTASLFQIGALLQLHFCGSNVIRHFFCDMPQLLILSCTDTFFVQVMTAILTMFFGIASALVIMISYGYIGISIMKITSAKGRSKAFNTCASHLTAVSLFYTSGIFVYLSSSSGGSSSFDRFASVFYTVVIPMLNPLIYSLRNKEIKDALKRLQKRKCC
Summary of the method: as §1

OR5AP2 (Homo sapiens) = target: T8, OR5AP2 (Homo sapiens) (UniProt Q8NGF4)
T8 sequence (whole entry): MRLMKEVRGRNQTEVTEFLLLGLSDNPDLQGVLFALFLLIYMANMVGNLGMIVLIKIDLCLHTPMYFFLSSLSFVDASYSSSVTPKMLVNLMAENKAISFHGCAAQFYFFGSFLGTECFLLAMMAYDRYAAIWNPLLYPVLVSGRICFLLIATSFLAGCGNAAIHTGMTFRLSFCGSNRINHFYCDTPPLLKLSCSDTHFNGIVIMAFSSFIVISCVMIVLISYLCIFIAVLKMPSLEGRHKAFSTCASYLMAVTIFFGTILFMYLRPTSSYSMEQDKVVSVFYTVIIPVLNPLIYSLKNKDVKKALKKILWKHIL
Summary of the method: as §1

OR5AR1 (Homo sapiens) = target: T9, OR5AR1 (Homo sapiens) (UniProt Q8NGP9)
T9 sequence (whole entry): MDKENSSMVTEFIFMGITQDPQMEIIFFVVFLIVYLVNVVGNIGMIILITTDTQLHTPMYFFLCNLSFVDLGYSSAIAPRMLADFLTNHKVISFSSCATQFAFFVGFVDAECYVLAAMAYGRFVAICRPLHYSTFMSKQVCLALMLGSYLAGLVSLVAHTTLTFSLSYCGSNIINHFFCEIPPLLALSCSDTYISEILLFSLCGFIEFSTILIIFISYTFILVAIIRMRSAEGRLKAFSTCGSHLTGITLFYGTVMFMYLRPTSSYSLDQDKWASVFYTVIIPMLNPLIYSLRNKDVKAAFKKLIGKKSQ
Summary of the method: as §1

OR5AS1 (Homo sapiens) = target: T10, OR5AS1 (Homo sapiens) (UniProt Q8N127)
T10 sequence (whole entry): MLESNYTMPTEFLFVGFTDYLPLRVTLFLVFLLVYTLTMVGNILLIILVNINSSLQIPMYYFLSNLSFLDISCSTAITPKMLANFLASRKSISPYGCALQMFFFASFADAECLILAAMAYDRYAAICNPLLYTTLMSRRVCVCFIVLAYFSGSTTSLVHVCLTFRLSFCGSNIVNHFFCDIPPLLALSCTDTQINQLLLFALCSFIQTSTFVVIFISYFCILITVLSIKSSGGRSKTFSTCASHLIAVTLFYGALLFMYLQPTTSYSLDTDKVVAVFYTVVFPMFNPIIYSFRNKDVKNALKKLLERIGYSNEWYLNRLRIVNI
Summary of the method: as §1

OR5AU1 (Homo sapiens) = target: T11, OR5AU1 (Homo sapiens) (UniProt Q8NGC0)
T11 sequence (whole entry): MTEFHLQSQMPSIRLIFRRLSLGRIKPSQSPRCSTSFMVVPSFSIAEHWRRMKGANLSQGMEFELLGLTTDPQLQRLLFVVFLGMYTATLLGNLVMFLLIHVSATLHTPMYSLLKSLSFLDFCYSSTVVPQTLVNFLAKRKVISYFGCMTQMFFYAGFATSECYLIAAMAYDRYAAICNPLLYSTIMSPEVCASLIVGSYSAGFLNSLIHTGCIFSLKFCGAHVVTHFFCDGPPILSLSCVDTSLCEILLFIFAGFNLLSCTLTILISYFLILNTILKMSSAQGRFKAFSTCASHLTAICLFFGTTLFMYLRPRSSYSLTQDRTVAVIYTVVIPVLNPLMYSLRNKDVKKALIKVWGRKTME
Summary of the method: as §1

OR5B12 (Homo sapiens) = target: T12, OR5B12 (Homo sapiens) (UniProt Q96R08)
T12 sequence (whole entry): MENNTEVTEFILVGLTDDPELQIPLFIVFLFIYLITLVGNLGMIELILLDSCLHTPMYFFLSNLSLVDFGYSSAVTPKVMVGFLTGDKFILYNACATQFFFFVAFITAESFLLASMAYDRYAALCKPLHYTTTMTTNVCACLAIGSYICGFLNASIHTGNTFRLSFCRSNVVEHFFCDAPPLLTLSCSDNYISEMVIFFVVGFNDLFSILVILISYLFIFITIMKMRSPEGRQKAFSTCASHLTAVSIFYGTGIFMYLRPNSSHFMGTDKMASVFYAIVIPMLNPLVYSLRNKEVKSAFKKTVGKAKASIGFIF
Summary of the method: as §1

OR5B17 (Homo sapiens) = target: T13, OR5B17 (Homo sapiens) (UniProt Q8NGF7)
T13 sequence (whole entry): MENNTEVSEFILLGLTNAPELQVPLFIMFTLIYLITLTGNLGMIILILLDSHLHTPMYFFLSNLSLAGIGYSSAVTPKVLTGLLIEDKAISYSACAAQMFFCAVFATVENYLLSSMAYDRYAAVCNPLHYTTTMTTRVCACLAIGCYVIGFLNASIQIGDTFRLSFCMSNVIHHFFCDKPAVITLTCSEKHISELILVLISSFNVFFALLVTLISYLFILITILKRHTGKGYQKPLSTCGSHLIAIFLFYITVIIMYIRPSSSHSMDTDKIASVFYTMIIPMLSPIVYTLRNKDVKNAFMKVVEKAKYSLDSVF
Summary of the method: as §1

OR5B2 (Homo sapiens) = target: T14, OR5B2 (Homo sapiens) (UniProt Q96R09)
T14 sequence (whole entry): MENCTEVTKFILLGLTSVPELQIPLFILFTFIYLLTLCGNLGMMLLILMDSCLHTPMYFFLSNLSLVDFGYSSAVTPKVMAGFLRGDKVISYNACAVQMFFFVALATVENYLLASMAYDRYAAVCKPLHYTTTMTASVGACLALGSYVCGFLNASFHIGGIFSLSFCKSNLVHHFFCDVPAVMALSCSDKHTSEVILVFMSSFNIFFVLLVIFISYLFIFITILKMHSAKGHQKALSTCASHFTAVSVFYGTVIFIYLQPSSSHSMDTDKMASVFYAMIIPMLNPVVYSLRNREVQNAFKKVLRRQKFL
Summary of the method: as §1

OR5B2 E6D = system: T15, OR5B2 E6D
T15 sequence (whole entry): T14 sequence (whole entry) with E6D
Summary of the method: as §1

OR5B21 (Homo sapiens) = target: T16, OR5B21 (Homo sapiens) (UniProt A6NL26)
T16 sequence (whole entry): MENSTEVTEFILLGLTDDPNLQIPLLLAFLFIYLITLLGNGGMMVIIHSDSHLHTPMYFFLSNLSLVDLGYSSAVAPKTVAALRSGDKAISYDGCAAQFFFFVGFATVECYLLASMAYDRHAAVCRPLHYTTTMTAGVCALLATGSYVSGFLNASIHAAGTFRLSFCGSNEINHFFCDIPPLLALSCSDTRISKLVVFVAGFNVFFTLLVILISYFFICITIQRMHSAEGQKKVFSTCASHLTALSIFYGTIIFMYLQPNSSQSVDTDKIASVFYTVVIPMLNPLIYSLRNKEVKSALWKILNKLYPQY
Summary of the method: as §1

OR5B3 (Homo sapiens) = target: T17, OR5B3 (Homo sapiens) (UniProt Q8NH48)
T17 sequence (whole entry): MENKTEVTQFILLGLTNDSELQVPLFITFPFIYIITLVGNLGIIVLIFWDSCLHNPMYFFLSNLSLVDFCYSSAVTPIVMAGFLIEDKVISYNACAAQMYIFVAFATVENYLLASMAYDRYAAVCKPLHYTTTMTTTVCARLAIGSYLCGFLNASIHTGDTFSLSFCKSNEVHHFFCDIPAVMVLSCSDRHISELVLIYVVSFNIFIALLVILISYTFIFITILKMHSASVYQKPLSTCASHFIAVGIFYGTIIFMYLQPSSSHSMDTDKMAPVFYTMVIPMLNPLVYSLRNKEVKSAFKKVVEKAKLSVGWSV
Summary of the method: as §1

OR5B3 I198V G247A = system: T18, OR5B3 I198V G247A
T18 sequence (whole entry): T17 sequence (whole entry) with I198V, G247A
Summary of the method: as §1

Measured: odorant receptor agonist call

CCCC(S)CCOC(C)=O (stereo not given)
inactive: all assays above

CC1CC(C)(c2ccccc2)CO1 (stereo not given)
inactive: OR5AC2 (Homo sapiens) | OR5B17 (Homo sapiens)

CC(CO)CS (stereo not given)
not listed: OR5A1 D183N | OR5B2 E6D | OR5B3 I198V G247A
inactive: all other assays above

CC(C)=CCCC(C)CC=O (stereo not given)
inactive: OR5AC2 (Homo sapiens) | OR5B17 (Homo sapiens)

CCCCCC(=O)C(C)C(C)=O (stereo not given)
not listed: OR5A1 D183N | OR5B2 E6D | OR5B3 I198V G247A
inactive: all other assays above

CC1=C(O)C(=O)C(C)O1 (stereo not given)
inactive: all assays above
